Measurements pooled from the literature.
Each line is one published result; the experiments were not run side by side.
Action: inhibitor
SLCO1B3 M233I: Solute carrier organic anion transporter family member 1B3 (SLCO1B3, Homo sapiens, UniProt Q9NPD5, M233I)
VCP: Transitional endoplasmic reticulum ATPase (VCP, Homo sapiens, UniProt P55072)
BLK: Tyrosine-protein kinase Blk (BLK, Homo sapiens, UniProt P51451)
P4HB: Protein disulfide-isomerase (P4HB, Homo sapiens, UniProt P07237)
SLCO1B3 S112A: Solute carrier organic anion transporter family member 1B3 (SLCO1B3, Homo sapiens, UniProt Q9NPD5, S112A)
HDAC4: Histone deacetylase 4 (HDAC4, Homo sapiens, UniProt P56524)

CCc1oc2cc(F)ccc2c1C(=O)c1cc(Br)c(O)c(Br)c1 — IC50 (Solute carrier family 2, facilitated glucose transporter member 9 (SLC2A9, Homo sapiens, UniProt Q9NRM0); transporter uptake; oocytes): 30.4 µM
Cc1cc(O)c(-c2ccc([C@@H](C)CN(C)C)cc2)c2c1[nH]c(=O)c1sccc12 — IC50 (Cyclin-dependent kinase 13, with cyclin K (CDK13, Homo sapiens, UniProt Q14004); enzyme activity): > 1 µM
CC(C)n1c(/C=C/C(O)CC(O)CC(=O)O)c(-c2ccc(F)cc2)c2ccccc21 (centres unmarked) — IC50 (SLCO1B3 M233I; transporter uptake, radiometric; 2 min): 11 µM
CONC(=O)Cc1c(C)n(-c2nc3c(c(NCc4ccccc4)n2)CCCN3)c2ccccc12 — IC50 (VCP; enzyme activity, ADP detection): 0.177 µM
CC#CC(=O)N1CCC[C@H]1c1nc(-c2ccc(C(=O)Nc3ccccn3)cc2)c2c(N)nccn12 — IC50 (BLK; enzyme activity): 4.22 µM
O=c1c(O)cc([C@H]2Oc3cc(O)cc(O)c3C[C@H]2O)cc2c([C@H]3Oc4cc(O)cc(O)c4C[C@H]3O)cc(O)c(O)c12 — IC50 (P4HB; enzyme activity, fluorescence): > 500 µM
CCc1oc2ccccc2c1C(=O)c1cc(Br)c(O)c(Br)c1 — IC50 (Solute carrier organic anion transporter family member 1B3 (SLCO1B3, Homo sapiens, UniProt Q9NPD5); transporter uptake, radiometric; oocytes): 25.3 µM
Cc1cc2c(C(N)=O)cccc2n1-c1nc2c(c(NCc3cccnc3)n1)CCCN2 — IC50 (VCP; enzyme activity, ADP detection): 0.115 µM
Clc1ccc(Nc2ccncc2)cc1Cl — IC50 (G/T mismatch-specific thymine DNA glycosylase (TDG, Homo sapiens, UniProt Q13569); enzyme activity): > 99 µM
CC(=O)O[C@H]1C(=O)[C@@]2(C)[C@H]([C@H](OC(=O)c3ccccc3)[C@]3(O)C[C@H](OC(=O)[C@H](O)[C@@H](NC(=O)c4ccccc4)c4ccccc4)C(C)=C1C3(C)C)[C@]1(OC(C)=O)CO[C@@H]1C[C@@H]2O — IC50 (SLCO1B3 S112A; transporter uptake, radiometric; 2 min): 87.7 µM
O=C(NO)c1ccc(Cn2cnc3c(Nc4cccc([N+](=O)[O-])c4)ncnc32)cc1 — IC50 (HDAC4; enzyme activity): 0.531 µM
NC/C(=C\F)COc1cccc(Cn2c(=S)[nH]c(=O)c3[nH]cnc32)c1 — IC50 (Lactoperoxidase (LPO, Bos taurus, UniProt P80025); enzyme activity): 7.5 µM
O=C(O[C@@H]1[C@@H](O)[C@H](Oc2cc(O)c3c(c2)O[C@H](c2ccccc2)CC3=O)O[C@@H]2COC(=O)c3cc(O)c(O)c(O)c3-c3c(cc(O)c(O)c3O)C(=O)O[C@@H]12)c1cc(O)c(O)c(O)c1 — IC50 (Protein disulfide-isomerase A4 (PDIA4, Homo sapiens, UniProt P13667); enzyme activity, fluorescence): 7.8 µM
COc1ccc(N(Cc2csc(-c3ccccc3)n2)C(=O)CCCCCC(=O)NO)cc1 — IC50 (HDAC4; enzyme activity): > 10 µM
CN(Cc1cnc2nc(N)nc(N)c2n1)c1ccc(C(=O)N[C@@H](CCC(=O)O)C(=O)O)cc1 — IC50 (SLCO1B3 S112A; transporter uptake, radiometric; 2 min): > 100 µM
COc1ccc(N(Cc2csc(-c3ccc(C)cc3)n2)C(=O)CCCCCC(=O)NO)cc1 — IC50 (HDAC4; enzyme activity): > 10 µM
CC#CC(=O)N1CC[C@@H](n2c(=O)n(-c3ccc(Oc4ccccc4)cc3)c3c(N)ncnc32)C1 — IC50 (BLK; enzyme activity): 0.793 µM
Cc1cc2c(C(N)=O)nccc2n1-c1nc2c(c(NCc3ccccc3)n1)CCCN2 — IC50 (VCP; enzyme activity, ADP detection): 0.121 µM
CCN(CCO)CCCC(C)Nc1ccnc2cc(Cl)ccc12 (centres unmarked) — IC50 (Procathepsin L (CTSL, Homo sapiens, UniProt P07711); enzyme activity, fluorescence): 234 µM
O=C1C[C@@H](c2ccccc2)Oc2cc(O)cc(O)c21 — IC50 (P4HB; enzyme activity, fluorescence): > 500 µM
Cc1cc2c(C(N)=O)cccc2n1-c1nc2c(c(NCc3cccc(O)c3)n1)CCCN2 — IC50 (VCP; enzyme activity, ADP detection): 0.014 µM
COc1cccc2c1C(=O)c1c(O)c3c(c(O)c1C2=O)C[C@@](O)(C(=O)CO)C[C@@H]3O[C@H]1C[C@H](N)[C@H](O)[C@H](C)O1 — IC50 (SLCO1B3 M233I; transporter uptake, radiometric; 2 min): > 100 µM
Cc1c(C(N)=O)c2ccccc2n1-c1nc2c(c(NCc3ccccc3)n1)CCCN2 — IC50 (VCP; enzyme activity, ADP detection): 0.393 µM
O=C(O[C@@H]1Cc2c(O)cc(O)cc2O[C@@H]1c1cc(O)c(O)c(O)c1)c1cc(O)c(O)c(O)c1 — IC50 (P4HB; enzyme activity, fluorescence): 243 µM
C[C@H]1CN(C2COC2)CCN1c1ccc(Nc2cc(-c3ccnc(N4CCn5c(cc6c5CC(C)(C)C6)C4=O)c3CO)cn(C)c2=O)nc1 — IC50 (BLK; enzyme activity): > 5 µM
Cc1cc2c(C(N)=O)cccc2n1-c1nc2c(c(NCc3ccccn3)n1)CCCN2 — IC50 (VCP; enzyme activity, ADP detection): 0.115 µM
